Three compounds from ChEMBL document CHEMBL4043294, “Chemogenomic Profiling of Human and Microbial FK506-Binding Proteins” (J Med Chem, 2018) can be followed below.

The target of assay [1] is T1, Peptidyl-prolyl cis-trans isomerase FKBP3 (Homo sapiens, UniProt Q00688).
T1 sequence (Q00688 whole entry): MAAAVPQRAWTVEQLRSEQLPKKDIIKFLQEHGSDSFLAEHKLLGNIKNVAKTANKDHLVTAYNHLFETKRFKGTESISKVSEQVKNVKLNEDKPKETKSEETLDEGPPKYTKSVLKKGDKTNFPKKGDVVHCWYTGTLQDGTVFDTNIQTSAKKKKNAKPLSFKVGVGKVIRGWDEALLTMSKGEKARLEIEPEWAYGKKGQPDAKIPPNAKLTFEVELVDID
In words: Displacement of 5-(3-(4-(((5S,6S)-10-(3,5-dichlorophenylsulfonyl)-2-oxo-5-vinyl-3,10-diazabicyclo[4.3.1]decan-3-yl)methyl)-1H-1,2,3-triazol-1-yl)propylcarbamoyl)-2-(6-(dimethylamino)-3-(dimethyliminio)-3,10-dihydroanthracen-9-yl)benzoate from human FKBP25 after 30 mins by fluorescence polarization assay. In a few lines:
(§1)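 Competitive fluorescence polarization against a TAMRA-labelled tracer in 20 mM NaCl, 20 mM HEPES pH 8.0, 0.002% Tween20. Ligand serially diluted 1:1 in DMSO, then diluted 50-fold into tracer-containing buffer and added to protein. Equilibrated 30 min at room temperature before polarization read. Competition curves fitted.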

Assay [2] has as its target Peptidyl-prolyl cis-trans isomerase FKBP1A (Homo sapiens, UniProt P62942). Put plainly: Displacement of 5-(3-(4-(((5S,6S)-10-(3,5-dichlorophenylsulfonyl)-2-oxo-5-vinyl-3,10-diazabicyclo[4.3.1]decan-3-yl)methyl)-1H-1,2,3-triazol-1-yl)propylcarbamoyl)-2-(6-(dimethylamino)-3-(dimethyliminio)-3,10-dihydroanthracen-9-yl)benzoate from human FKBP12 after 30 mins by fluorescence polarization assay. In a few lines:
as §1
In general terms: Polarisation of emitted light reports the rotation of a fluorescent probe.

Assay [3] deals with T2, Peptidyl-prolyl cis-trans isomerase FKBP4 (Homo sapiens, UniProt Q02790).
T2 sequence (Q02790 whole entry): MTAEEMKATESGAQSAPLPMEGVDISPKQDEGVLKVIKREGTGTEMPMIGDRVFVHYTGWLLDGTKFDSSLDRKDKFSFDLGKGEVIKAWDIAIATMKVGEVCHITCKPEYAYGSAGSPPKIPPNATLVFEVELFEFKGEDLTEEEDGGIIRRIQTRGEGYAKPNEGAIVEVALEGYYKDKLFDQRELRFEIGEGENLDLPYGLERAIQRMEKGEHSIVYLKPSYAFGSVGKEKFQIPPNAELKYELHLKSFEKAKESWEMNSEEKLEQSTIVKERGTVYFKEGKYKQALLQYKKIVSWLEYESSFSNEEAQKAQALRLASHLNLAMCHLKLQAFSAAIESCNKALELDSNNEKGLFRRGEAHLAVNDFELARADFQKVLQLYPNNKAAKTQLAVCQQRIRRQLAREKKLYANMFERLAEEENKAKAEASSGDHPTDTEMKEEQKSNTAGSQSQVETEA
Put plainly: Displacement of 5-(3-(4-(((5S,6S)-10-(3,5-dichlorophenylsulfonyl)-2-oxo-5-vinyl-3,10-diazabicyclo[4.3.1]decan-3-yl)methyl)-1H-1,2,3-triazol-1-yl)propylcarbamoyl)-2-(6-(dimethylamino)-3-(dimethyliminio)-3,10-dihydroanthracen-9-yl)benzoate from human FKBP52 after 30 mins by fluorescence polarization assay. In short, it runs like this: as §1

Assay [4] concerns the target T3, Peptidyl-prolyl cis-trans isomerase FKBP2 (Homo sapiens, UniProt P26885).
T3 sequence (P26885 whole entry): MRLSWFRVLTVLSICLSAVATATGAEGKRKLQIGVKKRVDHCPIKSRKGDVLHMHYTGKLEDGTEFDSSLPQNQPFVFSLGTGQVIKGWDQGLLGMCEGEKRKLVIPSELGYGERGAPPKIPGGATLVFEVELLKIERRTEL
In words: Displacement of 5-(3-(4-(((5S,6S)-10-(3,5-dichlorophenylsulfonyl)-2-oxo-5-vinyl-3,10-diazabicyclo[4.3.1]decan-3-yl)methyl)-1H-1,2,3-triazol-1-yl)propylcarbamoyl)-2-(6-(dimethylamino)-3-(dimethyliminio)-3,10-dihydroanthracen-9-yl)benzoate from human FKBP13 after 30 mins by fluorescence polarization assay. In a few lines: as §1

The target in assay [5] is T4, Peptidyl-prolyl cis-trans isomerase FKBP5 (Homo sapiens, UniProt Q13451).
T4 sequence (Q13451 whole entry): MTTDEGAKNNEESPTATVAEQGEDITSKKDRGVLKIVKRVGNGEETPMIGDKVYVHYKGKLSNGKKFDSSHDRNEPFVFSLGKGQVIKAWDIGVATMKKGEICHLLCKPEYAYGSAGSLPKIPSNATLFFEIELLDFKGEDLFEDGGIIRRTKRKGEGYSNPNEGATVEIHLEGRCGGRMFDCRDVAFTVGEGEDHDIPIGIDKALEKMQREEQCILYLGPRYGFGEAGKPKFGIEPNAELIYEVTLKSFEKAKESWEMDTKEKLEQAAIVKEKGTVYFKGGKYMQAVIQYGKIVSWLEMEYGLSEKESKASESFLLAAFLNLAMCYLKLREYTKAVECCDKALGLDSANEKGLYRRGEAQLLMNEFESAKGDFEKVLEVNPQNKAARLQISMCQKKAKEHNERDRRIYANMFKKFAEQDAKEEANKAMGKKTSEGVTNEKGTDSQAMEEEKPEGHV
In words: Displacement of 5-(3-(4-(((5S,6S)-10-(3,5-dichlorophenylsulfonyl)-2-oxo-5-vinyl-3,10-diazabicyclo[4.3.1]decan-3-yl)methyl)-1H-1,2,3-triazol-1-yl)propylcarbamoyl)-2-(6-(dimethylamino)-3-(dimethyliminio)-3,10-dihydroanthracen-9-yl)benzoate from human FKBP51 after 30 mins by fluorescence polarization assay. In short, it runs like this: as §1

Assay [6] has as its target Peptidyl-prolyl cis-trans isomerase FKBP1B (Homo sapiens, UniProt P68106). Put plainly: Displacement of 5-(3-(4-(((5S,6S)-10-(3,5-dichlorophenylsulfonyl)-2-oxo-5-vinyl-3,10-diazabicyclo[4.3.1]decan-3-yl)methyl)-1H-1,2,3-triazol-1-yl)propylcarbamoyl)-2-(6-(dimethylamino)-3-(dimethyliminio)-3,10-dihydroanthracen-9-yl)benzoate from human FKBP12.6 after 30 mins by fluorescence polarization assay. In a few lines: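 Competitive fluorescence polarization with the fluorescent tracer in 20 mM NaCl, 20 mM HEPES pH 8.0, 0.002% Tween20. Ligand is serially diluted 1:1 in DMSO, then 1:50 into tracer-containing buffer. This mix is added to protein at 1.11× final concentration (protein:mix 45:5). After 30 min at room temperature to reach equilibrium, polarization is read and competition curves are fitted.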

A short description of assay [7]: Displacement of 5-(3-(4-(((5S,6S)-10-(3,5-dichlorophenylsulfonyl)-2-oxo-5-vinyl-3,10-diazabicyclo[4.3.1]decan-3-yl)methyl)-1H-1,2,3-triazol-1-yl)propylcarbamoyl)-2-(6-(dimethylamino)-3-(dimethyliminio)-3,10-dihydroanthracen-9-yl)benzoate from Candida albicans FKBP12 after 30 mins by fluorescence polarization assay. In a few lines:
as §1

Assay [8] is described as follows: Displacement of 5-(3-(4-(((5S,6S)-10-(3,5-dichlorophenylsulfonyl)-2-oxo-5-vinyl-3,10-diazabicyclo[4.3.1]decan-3-yl)methyl)-1H-1,2,3-triazol-1-yl)propylcarbamoyl)-2-(6-(dimethylamino)-3-(dimethyliminio)-3,10-dihydroanthracen-9-yl)benzoate from […] FKBP35 after 30 mins by fluorescence polarization assay. More on the design: species or system Plasmodium falciparum. In short, it runs like this:
as §1

Assay [9] deals with Chlamydia pneumoniae. In words: Antibacterial activity against Chlamydia pneumoniae CWL029 infected in human Hep2 or HeLa cells assessed as decrease in inclusion size at 10 uM after 48 hrs by immunofluorescent staining-based assay. It counts as functional, cell-based. In a few lines: (§2)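 HEp-2 or HeLa cells, 3.5 × 10^4 per well in RPMI1640 with 5% FBS, nonessential amino acids and 2 mM glutamine, grown overnight at 37 °C in 5% CO2. Inhibitor added at infection (C. pneumoniae CWL029 0.2 IFU/cell; C. trachomatis serovar D 0.5 IFU/cell). Plates centrifuged at 700g for 1 h at 35 °C, then incubated 48 h. Inclusions stained with anti-chlamydial-LPS immunofluorescence and host cells counterstained with Evans Blue. Recoverable bacteria normalized to untreated controls.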

In the next assay the test system is Chlamydia trachomatis. In words: Antibacterial activity against Chlamydia trachomatis Serovar D infected in human Hep2 or HeLa cells assessed as decrease in generation of infectious elementary bodies at 10 uM after 48 hrs by immunofluorescent staining-based assay. It counts as functional, cell-based. In short, it runs like this:
as §2

Assay [10] has as its target Outer membrane protein MIP (Legionella pneumophila, UniProt Q70YI1). Put plainly: Displacement of 5-(3-(4-(((5S,6S)-10-(3,5-dichlorophenylsulfonyl)-2-oxo-5-vinyl-3,10-diazabicyclo[4.3.1]decan-3-yl)methyl)-1H-1,2,3-triazol-1-yl)propylcarbamoyl)-2-(6-(dimethylamino)-3-(dimethyliminio)-3,10-dihydroanthracen-9-yl)benzoate from Legionella pneumophila Mip after 30 mins by fluorescence polarization assay. In short, it runs like this: as §1

Assay [11] addresses T5, Peptidyl-prolyl cis-trans isomerase Mip (Chlamydia pneumoniae, UniProt Q9Z7P3).
T5 sequence (Q9Z7P3 whole entry): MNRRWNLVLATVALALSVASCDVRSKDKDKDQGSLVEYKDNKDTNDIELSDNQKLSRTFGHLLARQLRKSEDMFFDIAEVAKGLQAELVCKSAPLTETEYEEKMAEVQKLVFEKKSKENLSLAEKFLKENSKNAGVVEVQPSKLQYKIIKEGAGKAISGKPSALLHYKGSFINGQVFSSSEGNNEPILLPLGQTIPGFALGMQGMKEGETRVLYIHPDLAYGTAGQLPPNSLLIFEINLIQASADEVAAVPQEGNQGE
Put plainly: Displacement of 5-(3-(4-(((5S,6S)-10-(3,5-dichlorophenylsulfonyl)-2-oxo-5-vinyl-3,10-diazabicyclo[4.3.1]decan-3-yl)methyl)-1H-1,2,3-triazol-1-yl)propylcarbamoyl)-2-(6-(dimethylamino)-3-(dimethyliminio)-3,10-dihydroanthracen-9-yl)benzoate from Chlamydia pneumoniae Mip after 30 mins by fluorescence polarization assay. In a few lines: as §1

The nature of assay [12]: Displacement of 5-(3-(4-(((5S,6S)-10-(3,5-dichlorophenylsulfonyl)-2-oxo-5-vinyl-3,10-diazabicyclo[4.3.1]decan-3-yl)methyl)-1H-1,2,3-triazol-1-yl)propylcarbamoyl)-2-(6-(dimethylamino)-3-(dimethyliminio)-3,10-dihydroanthracen-9-yl)benzoate from Chlamydia trachomatis Mip after 30 mins by fluorescence polarization assay. In short, it runs like this:
as §1

Assay [13] has as its system Chlamydia pneumoniae. Put plainly: Antibacterial activity against Chlamydia pneumoniae CWL029 infected in human Hep2 or HeLa cells assessed as decrease in generation of infectious elementary bodies at 10 uM after 48 hrs by immunofluorescent staining-based assay. It counts as functional, cell-based. In a few lines: as §2
The next assay deals with Legionella pneumophila. In words: Antibacterial activity against Legionella pneumophila Corby infected in differentiated human THP1 cells assessed as bacterial growth inhibition after 24 hrs. It counts as functional. In short, it runs like this:
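THP-1 monocytes at 5 × 10^5 cells/mL were differentiated with 100 nM PMA for 2 days. L. pneumophila Corby grown 3 days on BCYE agar was added at MOI 1. After 2 h, extracellular bacteria were washed off with PBS and compound was added in medium (control 1% DMSO). At 2 and 24 h, cells were lysed with 0.1% Triton X-100 and dilutions plated on BCYE. Colonies counted after 3–4 days at 37 °C. Three independent experiments in duplicate.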

Assay [14] concerns Plasmodium falciparum. In words: Antiparasitic activity against multidrug-resistant Plasmodium falciparum Dd2 infected in human RBC assessed as decrease in parasitemia after 60 hrs by Hoechst 33342 staining-based flow cytometric method. It counts as functional. The conditions noted are these: Dd2, 60 h. In short, it runs like this:
(§3)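 Sorbitol-synchronized early-stage parasites, adjusted to 1% parasitemia at 2% hematocrit. Serial dilutions of compound in DMSO (≤0.05% per well) applied in triplicate for 60 h. Cells stained with 16.2 μM Hoechst 33342 in PBS for 20 min at room temperature. Parasitemia read by flow cytometry; IC50 estimated from dose–response curves.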
On the technique in general: A flow cytometer gives signals particle by particle.

Assay [15] has as its system Plasmodium falciparum. In words: Antiparasitic activity against Plasmodium falciparum 3D7 infected in human RBC assessed as decrease in parasitemia after 60 hrs by Hoechst 33342 staining-based flow cytometric method. It counts as functional. In short, it runs like this:
as §3

The structures appear in SMILES notation. Active and inactive are the calls of the source. The rule behind the calls is not given here.

Chain of Outer membrane protein MIP (Q70YI1 21-233 limits assumed): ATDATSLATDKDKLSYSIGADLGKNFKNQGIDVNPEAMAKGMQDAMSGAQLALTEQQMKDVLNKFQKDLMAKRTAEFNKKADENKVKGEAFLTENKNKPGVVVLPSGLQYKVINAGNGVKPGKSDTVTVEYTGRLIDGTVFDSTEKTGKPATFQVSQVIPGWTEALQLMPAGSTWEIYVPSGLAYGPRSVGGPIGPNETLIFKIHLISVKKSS
Chain of Peptidyl-prolyl cis-trans isomerase FKBP1A (P62942 whole entry): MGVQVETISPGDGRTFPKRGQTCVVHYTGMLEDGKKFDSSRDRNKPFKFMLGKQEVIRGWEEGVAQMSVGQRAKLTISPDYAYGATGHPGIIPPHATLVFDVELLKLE
Chain of Peptidyl-prolyl cis-trans isomerase FKBP1B (P68106 whole entry): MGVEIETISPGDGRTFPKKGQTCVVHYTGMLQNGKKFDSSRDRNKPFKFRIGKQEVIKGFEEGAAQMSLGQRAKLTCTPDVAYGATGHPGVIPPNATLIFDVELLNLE

In general, Ki refers to the equilibrium dissociation constant of an inhibitor or competing ligand from its target. Lower therefore signals a stronger hold on the target. As to `COC[C@H]1CN(Cc2ccccn2)C(=O)[C@@H]2CCC[C@H]1N2S(=O)(=O)c1cc(Cl)cc(Cl)c1`, the Ki in [1] was found to be 1.13 µM; in assay [2] it was 0.00045 µM; in assay [3], 0.0189 µM; in assay [4] it was 0.0605 µM; in assay [5], 0.0245 µM; in assay [6], 0.00123 µM.

As for `C=C[C@H]1CN(Cc2ccco2)C(=O)[C@@H]2CCC[C@H]1N2S(=O)(=O)c1cc(Cl)cc(Cl)c1`, the Ki is 1.49 µM in assay [7]; 5.22 µM in assay [8]; 6.59 µM in [10]; 0.315 µM in [11]; 1.82 µM in assay [12]. For the same compound, the result in the assay with Chlamydia pneumoniae [9], in the assay with Chlamydia trachomatis and with Chlamydia pneumoniae [13] was Active.

The IC50 is the concentration at which inhibition is half-maximal. `CC[C@H]1CN(Cc2ccccn2)C(=O)[C@@H]2CCC[C@H]1N2S(=O)(=O)c1cc(Cl)cc(Cl)c1`: the Ki in assay [7] was found to be 0.0401 µM; in [8] it was 0.0981 µM; in [10] it was 0.598 µM; in assay [11], 0.399 µM; in assay [12], 1.81 µM. In addition, the “growth inhibition (GI)” value in the assay on Legionella pneumophila was “Dose-dependent effect”. For the same compound, the IC50 is 3.1 µM in the assay on Plasmodium falciparum [14] and 2.3 µM in the assay with Plasmodium falciparum [15] (3D7, 60 h). Also, the Activity result in the assay with Plasmodium falciparum [15] was “Dose-dependent effect”.
